Test results taken from ChEMBL document CHEMBL5058577, “EUbOPEN Chemogenomics Library 2 (Multiplex)” (2022).

Tested on: HEK-293T
Test: Multiplex assay against HEK293T
Format: toxicity, cell-based
Conditions: human
How it was run: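 Phenotypes for tubulin, mitochondrial mass and membrane permeability are expressed as per cents of healthy-nucleus cells. Cells were stained live at seeding with Hoechst33342, BioTracker Green Microtubule Cytoskeleton Dye, MitoTracker Red and Annexin V Alexa Fluor 680, then imaged after compound addition on a CQ1 microscope at 37°C and 5% CO2. Machine-learning gating in CellPathfinder separated Hoechst high-intensity objects from normal cells, divided normal cells by nuclear state (healthy, pyknosed, fragmented) and divided pyknosed cells into mitotic or apoptotic.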

[1] = 12 h, 1 µM, compound concentration 1 uM, replicate 1
[2] = 12 h, 1 µM, compound concentration 1 uM, replicate 2
[3] = 12 h, 10 µM, compound concentration 10 uM, replicate 1
[4] = 12 h, 10 µM, compound concentration 10 uM, replicate 2
[5] = 24 h, 1 µM, compound concentration 1 uM, replicate 1
[6] = 24 h, 1 µM, compound concentration 1 uM, replicate 2
[7] = 24 h, 10 µM, compound concentration 10 uM, replicate 1
[8] = 24 h, 10 µM, compound concentration 10 uM, replicate 2
[9] = 48 h, 1 µM, compound concentration 1 uM, replicate 1
[10] = 48 h, 1 µM, compound concentration 1 uM, replicate 2
[11] = 48 h, 10 µM, compound concentration 10 uM, replicate 1
[12] = 48 h, 10 µM, compound concentration 10 uM, replicate 2

O=C(Nc1cc(-c2ccccc2)nn1-c1ccccc1F)c1ccc([N+](=O)[O-])cc1
Population Apoptotic (%) [1]: 33% | Population Fragmented Nuclei (%) [1]: 7% | Population Healthy Nuclei (%) [1]: 78% | Population Hoechst High Intensity Objects (%) [1]: 9% | Population Membrane Permeable-Phenotype (%) [1]: 0% | Population Mitochondria Different-Phenotype (%) [1]: 31% | Population Mitotic Cells (%) [1]: 66% | Population Normal (%) [1]: 90% | Population Pyknosed Nuclei (%) [1]: 13% | Population Tubulin-Different-Phenotype (%) [1]: 19% | Total Cell Count [1]: 402 | Population Apoptotic (%) [2]: 37% | Population Fragmented Nuclei (%) [2]: 6% | Population Healthy Nuclei (%) [2]: 83% | Population Hoechst High Intensity Objects (%) [2]: 6% | Population Mitochondria Different-Phenotype (%) [2]: 48% | Population Mitotic Cells (%) [2]: 62% | Population Normal (%) [2]: 94% | Population Pyknosed Nuclei (%) [2]: 9% | Total Cell Count [2]: 417 | Population Apoptotic (%) [3]: 37% | Population Fragmented Nuclei (%) [3]: 10% | Population Healthy Nuclei (%) [3]: 71% | Population Hoechst High Intensity Objects (%) [3]: 5% | Population Membrane Permeable-Phenotype (%) [3]: 0% | Population Mitochondria Different-Phenotype (%) [3]: 41% | Population Mitotic Cells (%) [3]: 62% | Population Normal (%) [3]: 94% | Population Pyknosed Nuclei (%) [3]: 17% | Population Tubulin-Different-Phenotype (%) [3]: 40% | Total Cell Count [3]: 342 | Population Apoptotic (%) [4]: 44% | Population Fragmented Nuclei (%) [4]: 6% | Population Healthy Nuclei (%) [4]: 73% | Population Hoechst High Intensity Objects (%) [4]: 6% | Population Mitochondria Different-Phenotype (%) [4]: 65% | Population Mitotic Cells (%) [4]: 55% | Population Normal (%) [4]: 93% | Population Pyknosed Nuclei (%) [4]: 20% | Population Tubulin-Different-Phenotype (%) [4]: 45% | Total Cell Count [4]: 367 | Population Apoptotic (%) [5]: 33% | Population Fragmented Nuclei (%) [5]: 8% | Population Healthy Nuclei (%) [5]: 78% | Population Hoechst High Intensity Objects (%) [5]: 4% | Population Membrane Permeable-Phenotype (%) [5]: 0% | Population Mitochondria Different-Phenotype (%) [5]: 21% | Population Mitotic Cells (%) [5]: 66% | Population Normal (%) [5]: 95% | Population Pyknosed Nuclei (%) [5]: 12% | Population Tubulin-Different-Phenotype (%) [5]: 17% | Total Cell Count [5]: 481 | Population Apoptotic (%) [6]: 35% | Population Fragmented Nuclei (%) [6]: 12% | Population Membrane Permeable-Phenotype (%) [6]: 1% | Population Mitochondria Different-Phenotype (%) [6]: 31% | Population Mitotic Cells (%) [6]: 64% | Population Pyknosed Nuclei (%) [6]: 8% | Population Tubulin-Different-Phenotype (%) [6]: 16% | Total Cell Count [6]: 530 | Population Apoptotic (%) [7]: 15% | Population Fragmented Nuclei (%) [7]: 9% | Population Healthy Nuclei (%) [7]: 77% | Population Hoechst High Intensity Objects (%) [7]: 2% | Population Membrane Permeable-Phenotype (%) [7]: 0% | Population Mitochondria Different-Phenotype (%) [7]: 35% | Population Mitotic Cells (%) [7]: 84% | Population Normal (%) [7]: 97% | Population Pyknosed Nuclei (%) [7]: 13% | Population Tubulin-Different-Phenotype (%) [7]: 35% | Total Cell Count [7]: 434 | Population Apoptotic (%) [8]: 22% | Population Fragmented Nuclei (%) [8]: 7% | Population Healthy Nuclei (%) [8]: 83% | Population Hoechst High Intensity Objects (%) [8]: 3% | Population Mitochondria Different-Phenotype (%) [8]: 47% | Population Mitotic Cells (%) [8]: 77% | Population Normal (%) [8]: 96% | Population Pyknosed Nuclei (%) [8]: 8% | Population Tubulin-Different-Phenotype (%) [8]: 33% | Total Cell Count [8]: 482 | Population Apoptotic (%) [9]: 17% | Population Fragmented Nuclei (%) [9]: 13% | Population Healthy Nuclei (%) [9]: 79% | Population Hoechst High Intensity Objects (%) [9]: 3% | Population Membrane Permeable-Phenotype (%) [9]: 2% | Population Mitochondria Different-Phenotype (%) [9]: 14% | Population Mitotic Cells (%) [9]: 82% | Population Normal (%) [9]: 96% | Population Pyknosed Nuclei (%) [9]: 7% | Population Tubulin-Different-Phenotype (%) [9]: 9% | Total Cell Count [9]: 893 | Population Apoptotic (%) [10]: 33% | Population Fragmented Nuclei (%) [10]: 17% | Population Healthy Nuclei (%) [10]: 74% | Population Hoechst High Intensity Objects (%) [10]: 2% | Population Mitochondria Different-Phenotype (%) [10]: 15% | Population Mitotic Cells (%) [10]: 66% | Population Normal (%) [10]: 97% | Population Tubulin-Different-Phenotype (%) [10]: 11% | Total Cell Count [10]: 799 | Population Apoptotic (%) [11]: 22% | Population Fragmented Nuclei (%) [11]: 12% | Population Healthy Nuclei (%) [11]: 77% | Population Hoechst High Intensity Objects (%) [11]: 2% | Population Membrane Permeable-Phenotype (%) [11]: 2% | Population Mitochondria Different-Phenotype (%) [11]: 19% | Population Mitotic Cells (%) [11]: 77% | Population Normal (%) [11]: 97% | Population Pyknosed Nuclei (%) [11]: 9% | Population Tubulin-Different-Phenotype (%) [11]: 23% | Total Cell Count [11]: 671 | Population Apoptotic (%) [12]: 20% | Population Fragmented Nuclei (%) [12]: 15% | Population Hoechst High Intensity Objects (%) [12]: 3% | Population Membrane Permeable-Phenotype (%) [12]: 1% | Population Mitochondria Different-Phenotype (%) [12]: 27% | Population Mitotic Cells (%) [12]: 79% | Population Normal (%) [12]: 96% | Population Pyknosed Nuclei (%) [12]: 6% | Population Tubulin-Different-Phenotype (%) [12]: 26% | Total Cell Count [12]: 666
